Tests used:
Details in all cases: tested as the 18F-labelled form
[1] = molecular target: Sodium-dependent serotonin transporter (Rattus norvegicus) (UniProt P31652); test: Specific binding of [18F]-AFA in rat striatum after nisoxetine treatment; n=3; assay type: functional, tissue-based
In short: (§1)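 Rats, three per group, were pretreated iv with blocker at 2 mg/kg in saline, or with saline as control, 10–15 min before tail-vein F-18 radioligand (about 20 µCi). Killed at 60 min and regional %ID/g determined. Specific binding = (region activity − cerebellum activity)/cerebellum activity; mean ± SD.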

Rattus norvegicus [2] = organism: Rattus norvegicus; test: Regional uptake of [18F]-AFA in blood of rat pretreated with compound GBR-12935; n=3; assay type: functional, organism-based
In short: (§2)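 Male Sprague-Dawley rats, three per group, received blocker (2 mg/kg iv in saline) or saline only (controls) 10–15 min before about 20 µCi of tail-vein F-18 radioligand. Killed 60 min after tracer. Blood and brain regions weighed and gamma-counted. %ID/g was decay- and tail-corrected; mean ± SD.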

Rattus norvegicus [3] = organism: Rattus norvegicus; test: Regional uptake of [18F]AFA in hippocampus of rat pretreated with compound GBR-12935; n=3; assay type: functional, organism-based; in short: as §2
Rattus norvegicus [4] = organism: Rattus norvegicus; test: Regional uptake of [18F]-AFA in hypothalamus of rat pretreated with compound nisoxetine; n=3; assay type: functional, organism-based; in short: as §2
[5] = molecular target: Sodium-dependent serotonin transporter (Rattus norvegicus) (UniProt P31652); test: Specific binding of [18F]AFA in rat hypothalamus after nisoxetine treatment; n=3; assay type: functional, tissue-based; in short: as §1
Rattus norvegicus [6] = organism: Rattus norvegicus; test: Regional uptake of [18F]AFA in thalamus of rat pretreated with compound nisoxetine; n=3; assay type: functional, organism-based; in short: as §2
Rattus norvegicus [7] = organism: Rattus norvegicus; test: Regional uptake of [18F]AFA in frontal cortex of rat pretreated with compound nisoxetine; n=3; assay type: functional, organism-based; in short: as §2
Rattus norvegicus [8] = organism: Rattus norvegicus; test: Regional uptake of [18F]-AFA in striatum of rat pretreated with compound GBR-12935; n=3; assay type: functional, organism-based; in short: as §2
Rattus norvegicus [9] = organism: Rattus norvegicus; test: Regional uptake of [18F]AFA in thalamus of rat pretreated with compound GBR-12935; n=3; assay type: functional, organism-based; in short: as §2
Rattus norvegicus [10] = organism: Rattus norvegicus; test: Regional uptake of [18F]AFA in hippocampus of rat pretreated with compound 7e; n=3; assay type: functional, organism-based
Rattus norvegicus [11] = organism: Rattus norvegicus; test: Regional uptake of [18F]AFA in hypothalamus of rat pretreated with compound GBR-12935; n=3; assay type: functional, organism-based; in short: as §2
Rattus norvegicus [12] = organism: Rattus norvegicus; test: Regional uptake of [18F]AFA in blood of rat pretreated with compound nisoxetine; n=3; assay type: functional, organism-based; in short: as §2
[13] = molecular target: Sodium-dependent serotonin transporter (Rattus norvegicus) (UniProt P31652); test: Specific binding of [18F]AFA in rat thalamus after GBR-12935 treatment; n=3; assay type: functional, tissue-based; in short: as §1
[14] = molecular target: Sodium-dependent serotonin transporter (Rattus norvegicus) (UniProt P31652); test: Specific binding of [18F]AFA in rat hypothalamus after GBR-12935 treatment; n=3; assay type: functional, tissue-based; in short: as §1
Rattus norvegicus [15] = organism: Rattus norvegicus; test: Regional uptake of [18F]AFA in cerebellum of rat pretreated with compound GBR-12935; n=3; assay type: functional, organism-based; in short: as §2
Rattus norvegicus [16] = organism: Rattus norvegicus; test: Regional uptake of [18F]AFA in cerebellum of rat pretreated with compound citalopram; n=3; assay type: functional, organism-based; in short: as §2
Rattus norvegicus [17] = organism: Rattus norvegicus; test: Regional uptake of [18F]AFA in striatum of rat pretreated with compound nisoxetine; n=3; assay type: functional, organism-based; in short: as §2
Rattus norvegicus [18] = organism: Rattus norvegicus; test: Regional uptake of [18F]AFA in frontal cortex of rat pretreated with compound 7e; n=3; assay type: functional, organism-based
Rattus norvegicus [19] = organism: Rattus norvegicus; test: Regional uptake of [18F]AFA in frontal cortex of rat pretreated with compound GBR-12935; n=3; assay type: functional, organism-based; in short: as §2
Rattus norvegicus [20] = organism: Rattus norvegicus; test: Regional uptake of [18F]AFA in hypothalamus of rat pretreated with compound citalopram; n=3; assay type: functional, organism-based; in short: as §2
Rattus norvegicus [21] = organism: Rattus norvegicus; test: Regional uptake of [18F]-AFA in striatum of rat pretreated with compound 7e; n=3; assay type: functional, organism-based
[22] = molecular target: Sodium-dependent serotonin transporter (Rattus norvegicus) (UniProt P31652); test: Specific binding of [18F]AFA in rat thalamus after nisoxetine treatment; n=3; assay type: functional, tissue-based; in short: as §1
[23] = molecular target: Sodium-dependent serotonin transporter (Rattus norvegicus) (UniProt P31652); test: Specific binding of [18F]AFA in rat frontal cortex after nisoxetine treatment; n=3; assay type: functional, tissue-based; in short: as §1
[24] = molecular target: Sodium-dependent serotonin transporter (Rattus norvegicus) (UniProt P31652); test: Specific binding of [18F]AFA in rat hippocampus after citalopram treatment; n=3; assay type: functional, tissue-based; in short: as §1

Sequence of Sodium-dependent serotonin transporter (Rattus norvegicus) (P31652 whole entry): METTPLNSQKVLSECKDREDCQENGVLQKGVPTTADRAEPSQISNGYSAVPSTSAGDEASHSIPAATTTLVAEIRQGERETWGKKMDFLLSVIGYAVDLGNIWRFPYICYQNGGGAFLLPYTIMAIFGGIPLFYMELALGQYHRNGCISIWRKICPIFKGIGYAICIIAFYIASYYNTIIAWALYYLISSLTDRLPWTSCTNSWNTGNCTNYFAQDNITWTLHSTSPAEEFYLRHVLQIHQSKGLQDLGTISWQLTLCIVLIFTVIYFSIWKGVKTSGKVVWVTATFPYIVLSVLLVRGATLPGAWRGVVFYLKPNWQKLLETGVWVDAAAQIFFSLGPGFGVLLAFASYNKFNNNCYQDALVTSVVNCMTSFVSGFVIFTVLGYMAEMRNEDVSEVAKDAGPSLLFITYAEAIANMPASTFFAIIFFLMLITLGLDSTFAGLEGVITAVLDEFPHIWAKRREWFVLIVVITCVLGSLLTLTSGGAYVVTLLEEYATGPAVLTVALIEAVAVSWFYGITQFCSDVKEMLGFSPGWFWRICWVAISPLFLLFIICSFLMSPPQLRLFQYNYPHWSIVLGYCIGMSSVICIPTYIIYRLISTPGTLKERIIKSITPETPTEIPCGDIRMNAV

Specific binding [1]: 2.1 %ID/g
Specific binding [5]: 4 %ID/g
Specific binding [13]: 3.38 %ID/g
Specific binding [14]: 3.85 %ID/g
Specific binding [22]: 3.56 %ID/g
Specific binding [23]: 1.82 %ID/g
Specific binding [24]: 0.54 %ID/g
Structure (SMILES): CN(C)Cc1ccccc1Sc1ccc(CCF)cc1N
Uptake (Rattus norvegicus [2]): 0.06 %ID/g
Uptake (Rattus norvegicus [3]): 0.18 %ID/g
Uptake (Rattus norvegicus [4]): 0.33 %ID/g
Uptake (Rattus norvegicus [6]): 0.29 %ID/g
Uptake (Rattus norvegicus [7]): 0.19 %ID/g
Uptake (Rattus norvegicus [8]): 0.2 %ID/g
Uptake (Rattus norvegicus [9]): 0.25 %ID/g
Uptake (Rattus norvegicus [10]): 0.11 %ID/g
Uptake (Rattus norvegicus [11]): 0.32 %ID/g
Uptake (Rattus norvegicus [12]): 0.06 %ID/g
Uptake (Rattus norvegicus [15]): 0.06 %ID/g
Uptake (Rattus norvegicus [16]): 0.06 %ID/g
Uptake (Rattus norvegicus [17]): 0.21 %ID/g
Uptake (Rattus norvegicus [18]): 0.1 %ID/g
Uptake (Rattus norvegicus [19]): 0.17 %ID/g
Uptake (Rattus norvegicus [20]): 0.12 %ID/g
Uptake (Rattus norvegicus [21]): 0.11 %ID/g

— ChEMBL document CHEMBL1145212, “Fluorinated diaryl sulfides as serotonin transporter ligands: synthesis, structure-activity relationship study, and in vivo evaluation of fluorine-18-labeled compounds as PET imaging agents” (J Med Chem, 2005)
